Source: PubChem
Most compounds without a hit are left out; they make up all but 2.4% or so of the library.
SIAE primary – human SIAE inhibition, primary screen | AID 1053197 | SIAE FP-Rh probe binding, fluorescence polarization | 370,000 compounds, 0.69% hits | Q9HAT2 | inhibition, % at 9.66 µM;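 active means inhibition above a cutoff: mean of compounds within the control limits plus 3 SD of those, cut at about 17% in these data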;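 further: 0% = plate median of compound wells and 100% = probe without SIAE protein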
JMJD2C inh – human JMJD2C demethylase inhibition; GST-JMJD2C(1-420) H3K9me3 demethylation, DELFIA europium; inhibition, % at 2.35 µM; 330,000 compounds, 0.069% hits; Q9H3R0;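 active means more than half of a compound's replicate wells show inhibition beyond 50%, single wells judged on their own value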;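 further: signal counts dimethyl H3K9 product captured on neutravidin plate; 0% = median of DMSO wells and 100% = 0.3 times that DMSO median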
HTRA1 inhibitor – HTRA1 (human) protease inhibition | recombinant HTRA1, FP-rhodamine activity-based probe, fluorescence polarization | inhibition, % at 5.96 µM | 340,000 compounds, 0.5% hits | AID 504803; in the data active means inhibition above about 36%;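 further: 0% = enzyme with DMSO and 100% = wells lacking enzyme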
mABHD4 FP – ABHD4 (mouse) inhibition, primary FP screen | AID 720543 | purified mABHD4, FP-Rh probe fluorescence polarization | Q8VD66 | 370,000 compounds, 0.54% hits | inhibition, % at 8.92 µM;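 active means inhibition exceeding the mean over every tested compound plus 3 SD, cut at about 30% in these data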;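 further: 0% = plate median of compound wells and 100% = S159A mutant with DMSO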
Target sequence (Q8VD66 whole entry, looked up): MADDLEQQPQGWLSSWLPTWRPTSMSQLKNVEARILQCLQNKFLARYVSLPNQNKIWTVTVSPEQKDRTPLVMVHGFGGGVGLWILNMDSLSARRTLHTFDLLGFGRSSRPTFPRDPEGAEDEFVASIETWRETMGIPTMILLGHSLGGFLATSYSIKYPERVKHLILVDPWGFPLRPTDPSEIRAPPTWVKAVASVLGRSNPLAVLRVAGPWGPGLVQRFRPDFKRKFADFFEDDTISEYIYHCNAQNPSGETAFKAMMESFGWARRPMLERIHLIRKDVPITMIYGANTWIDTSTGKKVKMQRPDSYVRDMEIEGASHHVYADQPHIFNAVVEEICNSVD
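Material: mouse ABHD4 enzyme, wild type; Benchmarks: S159A mutant high control, sample median low control; Buffer or medium: HEPES pH 7.0, NaCl, Pluronic buffer; Signal: fluorescence polarization; Read-out: percent inhibition of probe binding, normalized to plate controls; Timing: pre-incubation 45 min, probe exposure 60 min, at 25 °C; Dosing: 8.92 µM, single dose.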
PRMT1 FP inh – blocks human protein arginine methyltransferase 1; AID 652257; 370,000 compounds, 1.3% hits; recombinant PRMT1, activity-based probe fluorescence polarization; inhibition, % at 2.79 µM;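 active means inhibition above about 21% made by adding two undisclosed values, limit read from the data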
* marks the source's active call; other numbers are inactive results; . = no result shown.

SMILES | SIAE primary | JMJD2C inh | HTRA1 inhibitor | mABHD4 FP | PRMT1 FP inh
NC(Cc1ccc(Cl)cc1)c1csc(Nc2ccc(-c3ccccc3)nn2)n1 (stereo not drawn) | 1 | . | . | 24 | -3
O=C1C(SCCO)=C(SCCO)C(=O)c2ccccc21 | 8 | 25 | 22 | 25 | 98*
Clc1ccc(N=c2ssnc2Cl)nc1 | 3 | 54* | 19 | 6 | 21*
O=C(O)CCCN1C(=O)C2C3CC(C2C1=O)C1C(c2ccccc2)c2sc(=O)[nH]c2SC31 (stereo not drawn) | 6 | 10 | 2 | -2 | 12
O=C(Oc1cccc(NC(=O)c2ccco2)c1)c1cccc(S(=O)(=O)N2CCCC2)c1 | -10 | 52* | -10 | -13 | 2
Cn1ccnc1SCC(=O)Nc1sccc1C#N | 1 | 0 | 1 | 1 | 22*
O=C(c1ccccc1)C(Sc1ncn[nH]1)c1ccccc1 (stereo not drawn) | 9 | 16 | -5 | 1 | 23*
CC(OC(=O)Cc1ccccc1[N+](=O)[O-])C(=O)NC(=O)NC1CCCCC1 (stereo not drawn) | 0 | 0 | 58* | -2 | -1
COc1ccc(S(=O)(=O)N(C)C[C@H]2Oc3ccc(NC(=O)Nc4ccc5c(c4)OCO5)cc3CC(=O)N([C@@H](C)CO)C[C@@H]2C)cc1 | 18* | -18 | -6 | -1 | 1
C[C@@H]1CCCCO[C@H](CN(C)C(=O)CCC(F)(F)F)[C@H](C)CN([C@@H](C)CO)C(=O)c2cc(NS(=O)(=O)c3ccc(Cl)cc3)ccc2O1 | 2 | . | . | -7 | 4
O=C(NCc1ccccn1)c1cn(Cc2ccccc2)nn1 | -9 | 64* | 5 | -4 | -3
Cc1ccccc1C1CC(=O)Oc2cc(O)ccc21 (stereo not drawn) | . | . | 53* | . | .
Cc1[nH]c2ccccc2c1SCC(=O)O | 6 | 11 | 4 | 0 | 1
CCNC(=O)C1CCCN(C(=O)c2ccccc2F)CC1 (stereo not drawn) | 1 | . | . | 8 | -3
C/C(C=NNC(=O)CSc1nc2ccccc2n1Cc1ccccc1Cl)=C\c1ccccc1 | -10 | . | . | -7 | -7
C=C1[C@@H]2CC[C@H]3[C@]4(C)[C@@H](O)CC[C@@](C)(C(=O)OC)[C@H]4C[C@H](O)[C@]3(C2)[C@H]1O | 9 | . | . | 3 | 0
COc1ccccc1C(=O)Nc1ccc(S(=O)(=O)Nc2cc(C)on2)cc1 | 27* | -1 | 0 | 0 | -4
Nc1ccc(S(=O)(=O)c2cc(O)c3ccccc3c2O)cc1 | 1 | . | 19 | 48* | 24*
NC(=O)C1CCN(C2=C(Cl)C(=O)c3ccccc3C2=O)CC1 | -4 | 8 | 10 | 7 | 25*
CSCCC(NC(=O)COc1ccccc1)C(=O)N1CCN(c2ccccc2Cl)CC1 (stereo not drawn) | -7 | -12 | -9 | -4 | -4
CCCN(C(=O)CCc1cn(CCC)c2ccccc12)c1ccc(N(C)c2ccccn2)cc1 | 16 | . | . | 7 | 1
CSC1=N/C(=C\c2ccc(Br)o2)C(=O)S1 | 2 | 32 | -1 | 12 | 25*
C#CC[N+](C)(C)CCCCCCCCCCCC | -7 | 0 | 3 | 11 | 3
CC1CCCC(C(=O)O)N1C(=O)CCS (stereo not drawn) | -7 | -19 | 7 | -14 | 25*
CCOc1ccc(/C=N/NC(=O)c2cc3ccccc3cc2OC)cc1 | -10 | -2 | -46 | -5 | 0
SMILES | SIAE primary | JMJD2C inh | HTRA1 inhibitor | mABHD4 FP | PRMT1 FP inh
COC(=O)[C@]12C[C@H](CC(=O)N3CCN(C(=O)C4CC4)CC3)C(=O)N(CCc3ccc(OC)c(OC)c3)C1=C[C@H](COCc1ccccc1)O[C@@H]2C | 2 | . | . | 2 | -3
CN(c1ccc(OCC(=O)N2CCCCC2)cc1)S(=O)(=O)c1cccs1 | 0 | 64* | 6 | -2 | 1
COC(=O)[C@]12C[C@H](CC(=O)NCC3CCCCC3)C(=O)N(Cc3ccccc3)C1=C[C@H](COCc1ccccc1)O[C@@H]2C | 1 | . | . | -1 | -4
CC1=C(C(=O)OCc2ccccc2)C(c2ccc(C)o2)C2=C(CCCC2=O)N1 (stereo not drawn) | 33* | 7 | -5 | -4 | 2
C=CCn1c(N)c(-c2nc3ccccc3n2C)sc1=S | 0 | 50* | 1 | 2 | 2
COc1ccc(C(OC(=O)c2ccco2)C(=O)NC(C)(C)C)cc1OC (stereo not drawn) | 1 | . | 3 | 0 | 2
